Activity calls are given as the source filed them. No cut-off for these calls is given here.
Legend:
[1] = Inhibition of TNF-alpha-induced VCAM1 expression in HPAECs; type: functional, Homo sapiens
Method in brief: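 Cells were seeded to reach 90–95% confluency the next day. They were stimulated with TNF-α (1 ng/mL) ± compound (final DMSO 0.25%) for about 16 h and scored visually for toxicity. Cell-surface VCAM-1 was measured by anti-VCAM-1 (0.25 µg/mL, 30 min, 37 °C), then HRP anti-mouse IgG and TMB, read at OD 450 nm. IC50 is relative to the TNF-only response; mean of ≥3 determinations.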

Mus musculus [2] = assay: Inhibition of airway eosinophilia in BALF in sc dosed ovalbumin-sensitized/challenged Balb/C mouse model of allergic airway inflammation after 14 days; type: functional, organism-based
Method in brief: (§1)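 Male Balb/C mice, 5–6 weeks old, were sensitized i.p. with ovalbumin (8 µg) emulsified in aluminum hydroxide (1 mg) per mouse. They were then dosed s.c. in 2% Cremophor at 150, 100 or 50 mg/kg bid on days 11–13 and once on day 14. On day 14 lungs were lavaged (DMEM/F-12 + 5% FBS). Eosinophils were expressed as % of ≥300 Diff Quik-stained cytospin cells. Dexamethasone 3 mg/kg i.p. served as positive control.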

Mus musculus [3] = assay: Reduction of eosinophil level in BALF in ovalbumin-sensitized/challenged Balb/C mouse model of allergic airway inflammation at 100 mg/kg, po after 14 days; type: functional; parameters: scale not given: the % may be the effect or the level left
Mus musculus [4] = assay: Reduction of eosinophil level in BALF in ovalbumin-sensitized/challenged Balb/C mouse model of allergic airway inflammation at 150 mg/kg, sc after 14 days; type: functional; parameters: scale not given: the % may be the effect or the level left; settings: route subcutaneous; method in brief: as §1
[5] = Plasma concentration in ovalbumin-sensitized/challenged Balb/C mouse model of allergic airway inflammation at 50 mg/kg, sc after 14 days; type: ADME, organism-based; parameters: dose 50 mg/kg, route subcutaneous
Method in brief: (§2)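 Ovalbumin/alum-sensitized male Balb/C mice received s.c. doses in 2% Cremophor, bid on days 11–13 and once on day 14. Blood for plasma drug level was collected at euthanasia on day 14, 2–3 h after the final dose.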

Mus musculus [6] = assay: Reduction of eosinophil level in BALF in ovalbumin-sensitized/challenged Balb/C mouse model of allergic airway inflammation at 50 mg/kg, sc after 14 days; type: functional; parameters: scale not given: the % may be the effect or the level left; settings: route subcutaneous; method in brief: as §1
[7] = Plasma concentration in ovalbumin-sensitized/challenged Balb/C mouse model of allergic airway inflammation at 100 mg/kg, sc after 14 days; type: ADME, organism-based; parameters: dose 100 mg/kg, route subcutaneous; method in brief: as §2
[8] = Plasma concentration in ovalbumin-sensitized/challenged Balb/C mouse model of allergic airway inflammation at 150 mg/kg, sc after 14 days; type: ADME, organism-based; parameters: dose 150 mg/kg, route subcutaneous; method in brief: as §2
Homo sapiens [9] = organism: Homo sapiens; assay: Inhibition of TNF-alpha-induced E-selectin expression in HPAECs; type: functional
Homo sapiens [10] = organism: Homo sapiens; assay: Inhibition of TNF-alpha-induced MCP1 expression in HPAECs; type: functional
PBMC = assay: Inhibition of LPS-induced IL1-beta secretion in HPBMCs at 5 uM; type: functional, cell-based; settings: Homo sapiens
Rattus norvegicus [11] = organism: Rattus norvegicus; assay: Inhibition of paw swelling in rat adjuvant arthritis model; type: functional, organism-based
Rattus norvegicus [12] = organism: Rattus norvegicus; assay: Inhibition of splenomegaly in rat adjuvant arthritis model; type: functional, organism-based
Mus musculus [13] = assay: Inhibition of tissue eosinophilia in sc dosed ovalbumin-sensitized/challenged Balb/C mouse model of allergic asthma after 14 days; type: functional, organism-based
Mus musculus [14] = assay: Activity in sc dosed ovalbumin-sensitized/challenged Balb/C mouse model of allergic asthma by measuring reduced IgE levels after 14 days; type: functional, organism-based
Mus musculus [15] = assay: Activity in sc dosed ovalbumin-sensitized/challenged Balb/C mouse model of allergic asthma assessed as reduction of elevated lung mRNA levels of Th2 cytokines after 14 days; type: functional, organism-based
Mus musculus [16] = assay: Reduction of airway hyperresponsiveness in sc dosed ovalbumin-sensitized/challenged Balb/C mouse model of allergic asthma after 14 days; type: functional, organism-based

Structure (SMILES)	IC50 [1] [µM]	further results
COc1cc(OC)c(-c2cc3ccccc3s2)cc1/C=C/C(=O)c1ccc(C(=O)NC(=O)C(C)C)cc1	1.7	
COc1cc(OCC(CO)CO)c(/C=C/C(=O)c2ccc(C(=O)O)cc2)cc1-c1cccs1	21	
CCOC(=O)c1ccc(C(=O)/C=C/c2cc(-c3cc4ccccc4s3)c(OC)cc2OC)cc1	3.1	
COc1cc(OC)c(-c2cc3ccccc3s2)cc1/C=C/C(=O)c1ccc(C(N)=O)cc1	0.2	
COCCOCCOc1cc(OC)c(/C=C/C(=O)c2ccc(C(=O)O)cc2)cc1-c1cccs1	6.5	
COc1cc(OC)c(-c2cc3ccccc3n2C(=O)OC(C)(C)C)cc1/C=C/C(=O)c1ccc(C(=O)O)cc1	1.2	
COc1cc(OC)c(-c2cccs2)cc1/C=C/C(=O)c1cccc(C(=O)O)c1	4.2	
COc1cc(OC)c(-c2csc(C)n2)cc1/C=C/C(=O)c1ccc(C(=O)O)cc1	2.5	
COc1cc(OC)c(-c2cc3ccccc3o2)cc1/C=C/C(=O)c1ccc(C(=O)O)cc1	0.3	
CCc1cc(/C=C/C(=O)c2ccc(C(=O)O)cc2)c(OC)cc1OC	22	
COc1cc(OC)c(-c2ccsc2)cc1/C=C/C(=O)c1ccc(C(=O)O)cc1	2.1	
COc1cc(OCC(CO)CO)c(-c2cccs2)cc1/C=C/C(=O)c1ccc(C(=O)O)cc1	41	
COc1cc(OCCCN2CCOCC2)c(/C=C/C(=O)c2ccc(C(=O)O)cc2)cc1-c1cccs1	0.9	
COc1cc(OC)c(-c2cc3ccccc3s2)cc1/C=C/C(=O)c1ccc(C(=O)NC(C)=O)cc1	0.8	
COc1cc(OC)c(-c2cc3ccccc3[nH]2)cc1/C=C/C(=O)c1ccc(C(=O)O)cc1	0.9	Activity (Mus musculus [2]): Dose-dependent effect; Activity (Mus musculus [3]): 43%; Activity (Mus musculus [4]): 81%; concentration at 336 h [5]: 10 µM; Activity (Mus musculus [6]): 55%; concentration at 336 h [7]: 14 µM; concentration at 336 h [8]: 19 µM
COc1cc(OC)c(-c2nc3ccccc3[nH]2)cc1/C=C/C(=O)c1ccc(C(=O)O)cc1	4.4	
COc1ccc(-c2cccs2)cc1/C=C/C(=O)c1ccc(C(=O)O)cc1	3.1	
COCCOCCOc1cc(OC)c(-c2cccs2)cc1/C=C/C(=O)c1ccc(C(=O)O)cc1	1.3	
COc1cc(OC)c(-c2cc3ccccc3s2)cc1/C=C/C(=O)c1ccc(C(=O)O)cc1	0.6	Activity (Homo sapiens [9]): Active; Activity (Homo sapiens [10]): Active; Activity (PBMC): Active; Activity (Mus musculus [2]): Dose-dependent effect; Activity (Rattus norvegicus [11]): Dose-dependent effect; Activity (Rattus norvegicus [12]): Dose-dependent effect; Activity (Mus musculus [13]): Dose-dependent effect; Activity (Mus musculus [14]): Active; Activity (Mus musculus [15]): Active; Activity (Mus musculus [16]): Active
CCOc1cc(OC)c(/C=C/C(=O)c2ccc(C(=O)O)cc2)cc1-c1cccs1	4.9	
COc1cc(OCC(=O)N2CCOCC2)c(/C=C/C(=O)c2ccc(C(=O)O)cc2)cc1-c1cccs1	6	
CONC(=O)c1ccc(C(=O)/C=C/c2cc(-c3cc4ccccc4s3)c(OC)cc2OC)cc1	0.5	
COc1cc(OC)c(-c2ccc(C)s2)cc1/C=C/C(=O)c1ccc(C(=O)O)cc1	1	
COc1cc(OC)c(-c2cc3ccccc3s2)cc1/C=C/C(=O)c1ccc(C(=O)NCCN2CCOCC2)cc1	0.8	
COc1cc(OCCN2CCOCC2)c(/C=C/C(=O)c2ccc(C(=O)O)cc2)cc1-c1cccs1	0.8	
COCCOCCOCCOc1cc(OC)c(-c2cccs2)cc1/C=C/C(=O)c1ccc(C(=O)O)cc1	4	
COc1cc(OC)c(-c2cccs2)cc1/C=C/C(=O)c1ccc(C(=O)O)cc1	3.8	
COc1cc(OC)c(-c2cccs2)cc1/C=C/C(=O)c1ccccc1C(=O)O	8.6	
